Reference: PubChem BioAssay
Active and inactive are the calls of the source.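 Rule for the calls, unless noted: active = viability at or below 10% of carrier control in both of two separate runs; inconclusive = viability at or below 10% in only one of the two runs; inactive = the rest.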

Legend:
[1] = SK-BR-3 cell growth inhibitors, pilot screen, 24 h, human (AID 572); conditions: SK-BR-3 viability, CellTiter-Glo luminescence, at 10 µM, stronger effect = lower value;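 note: compound exposure lasted between 18 and 24 h rather than exactly 24 h; 100% = carrier-treated control wells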
[2] = HUVEC growth inhibition – cell-based, human, primary screen (AID 575;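 active = viability at or below 30% in both replicate assays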;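 note: 100% = median of untreated cell wells with 0.1% DMSO on each plate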); conditions: HUVEC proliferation, CellTiter-Glo luminescence, 72 h; at 10 µM; stronger effect = lower value
Method in brief: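 Assay system: Primary human umbilical vein endothelial cells | Quantity: 1250 cells per well | Medium: Supplemented EBM, 2% fetal bovine serum | Detection: CellTiter-Glo luminescence measuring cellular ATP | Read-out: % viability vs DMSO wells | Plate: Collagen-coated 384-well format | Times: 72 h exposure, 37 °C, 5% CO2, 30 min RT equilibration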

[3] = growth inhibitors of H69AR lung tumor, primary screen, human, duplicate replicates (AID 580;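 active = viability at or under a set limit in both replicates, limit being median viability minus 3 SD, cut at about 48% in these data, passing the limit was not always enough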;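 note: 100% = mean luminescence of untreated wells and 0% = no signal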); conditions: H69AR lung tumor cells viability, ATP luminescence, 72 h; at 10 µM; stronger effect = lower value
[4] = reversal of MRP1-mediated doxorubicin resistance, pilot screen, H69AR cells, doxorubicin co-treatment (AID 601;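 active = viability loss from added drug above about 55%, and viability with drug at most 40%, in both replicates, limit read from the data, passing the limit was not always enough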); conditions: CellTiter-Glo, 72 h, at 10 µM; for differential viability (reversal): stronger effect = higher value
[5] = 384-well plate pilot, post-Golgi transport modulator project, inhibition of yeast transport mutant growth (AID 636; in the data active = inhibition above about 31%); conditions: absorbance 615 nm, about 18 h, stronger effect = higher value
[6] = growth suppression of yeast trafficking mutant, preliminary HTS, modulators of trafficking downstream of Golgi apparatus project, 1536-format plate, OD 615 nm (AID 637; in the data active = inhibition above about 30%); conditions: yeast transport mutant growth, absorbance 615 nm, 18 h; stronger effect = higher value
[7] = H69AR cells + 2 uM doxorubicin, measured here: viability with 2 uM doxorubicin, stronger effect = lower value
[8] = H69AR cells, compound alone cytotoxicity

Row | SMILES | viability [1] | viability [2] | viability [3] | differential viability (reversal) ([4]; H69AR cells + 2 uM doxorubicin) | viability [4, 7] | viability [4, 8] | inhibition [5] | inhibition [6]
1 | Cc1cc(C)cc(N2C(=O)C3C4C=CC(C4)C3C2=O)c1 (stereo not drawn) | 100% (inactive) | 109% (inactive) | 93% (inactive) | 7.94% (inactive) | 85% | 93% | -3.15% (inactive) | 2.36% (inactive)
2 | CC(=O)OCC(=O)[C@@]1(OC(C)=O)[C@@H](C)C[C@H]2[C@@H]3C[C@H](F)C4=CC(=O)C=C[C@]4(C)[C@@]3(F)[C@@H](O)C[C@@]21C | 119% (inactive) | 102% (inactive) | 94.5% (inactive) | 5.08% (inactive) | 89.5% | 94.5% | -1.69% (inactive) | 7.33% (inactive)
3 | CCOC(=O)c1ccc(NS(=O)(=O)c2ccc3c(c2)CCCN3C(C)=O)cc1 | 118% (inactive) | 104% (inactive) | 89.8% (inactive) | -8.91% (inactive) | 98.7% | 89.8% | 0.91% (inactive) | -0.16% (inactive)
4 | Cc1cc(O)c(NC(=O)c2ccc(Br)o2)cc1C | 98% (inactive) | 71% (inactive) | 73.2% (inactive) | -15% (inactive) | 88.2% | 73.2% | -6.08% (inactive) | 1.5% (inactive)
5 | Cc1oc2c(c1C(=O)NCc1ccccc1)CCCC2 | 81% (inactive) | 97% (inactive) | 107% (inactive) | 8.32% (inactive) | 99% | 107% | -4.93% (inactive) | -1.64% (inactive)
6 | CC(=O)Nc1ccc(S(=O)(=O)NCc2csc(-c3cccnc3)n2)cc1 | 97% (inactive) | 101% (inactive) | 97.6% (inactive) | -4.67% (inactive) | 102% | 97.6% | -1.69% (inactive) | 1.8% (inactive)
7 | CCOc1cc(C2Nc3ccccc3C(=O)N2c2ccccc2OC)ccc1O (stereo not drawn) | 98% (inactive) | 105% (inactive) | 95% (inactive) | 0.125% (inactive) | 94.9% | 95% | -4.59% (inactive) | 28.4% (inactive)
8 | C=CCn1c(SCC#N)nc2c(c1=O)C(C)(C)Cc1ccccc1-2 | 104% (inactive) | 76.2% (inactive) | 78.8% (inactive) | -6.17% (inactive) | 85% | 78.8% | -5.62% (inactive) | 3.71% (inactive)
9 | C=CCN(CC=C)C(=O)c1ccncc1 | 115% (inactive) | 92.8% (inactive) | 102% (inactive) | -2.84% (inactive) | 104% | 102% | 0.68% (inactive) | -4.84% (inactive)
10 | O=C(NC1CCCCCC1)c1cc(S(=O)(=O)N2CCC3(CC2)OCCO3)ccc1F | 106% (inactive) | 98.2% (inactive) | 88.3% (inactive) | -4.04% (inactive) | 92.4% | 88.3% | 0.27% (inactive) | 3.27% (inactive)
11 | CCc1[nH]nc2c1C1(CCN(C(=O)OCc3ccccc3)CC1)C(C#N)=C(N)O2 | 112% (inactive) | 85.6% (inactive) | 85.2% (inactive) | -0.55% (inactive) | 85.8% | 85.2% | -8.9% (inactive) | 2.1% (inactive)
12 | c1cc(C(c2nnnn2C2CCCC2)N2CCOCC2)ccn1 (stereo not drawn) | 96.5% (inactive) | 104% (inactive) | 91.9% (inactive) | -0.285% (inactive) | 92.2% | 91.9% | -8.22% (inactive) | 0.16% (inactive)
13 | CCOC(=O)C1CCN(C(=O)CCCCn2c(=O)[nH]c3ccccc3c2=O)CC1 | 90% (inactive) | 114% (inactive) | 101% (inactive) | 6.14% (inactive) | 94.9% | 101% | 3.77% (inactive) | 2.62% (inactive)
14 | COc1ccccc1OCCCn1c(=O)oc2ccccc21 | 154% (inactive) | 90.1% (inactive) | 98.2% (inactive) | 11.9% (inactive) | 86.3% | 98.2% | -1.56% (inactive) | 2.79% (inactive)
15 | COc1ccc(OCCN2C(=O)NC(C)(c3ccc(C)cc3)C2=O)cc1 (stereo not drawn) | 119% (inactive) | 101% (inactive) | 91.1% (inactive) | -3.77% (inactive) | 94.9% | 91.1% | 3.15% (inactive) | -4.03% (inactive)
16 | O=C(NCc1cccs1)C1CC(=O)N(C2CCCC2)C1 (stereo not drawn) | 87% (inactive) | 91.1% (inactive) | 94.4% (inactive) | 7.15% (inactive) | 87.3% | 94.4% | 2.6% (inactive) | 8.03% (inactive)
17 | Cc1csc(SCCn2c(N3CCCC3)nc3c2c(=O)[nH]c(=O)n3C)n1 | 94% (inactive) | 105% (inactive) | 100% (inactive) | -4.86% (inactive) | 105% | 100% | -1.49% (inactive) | -2.55% (inactive)
18 | CC(CN(C)Cc1ccccc1)OC(=O)c1ccc2c(c1)OCCO2 (stereo not drawn) | 93% (inactive) | 85.3% (inactive) | 94.1% (inactive) | 5.22% (inactive) | 88.8% | 94.1% | -7.67% (inactive) | 1.29% (inactive)

Row | SMILES | viability [1] | viability [2] | viability [3] | differential viability (reversal) ([4]; H69AR cells + 2 uM doxorubicin) | viability [4, 7] | viability [4, 8] | inhibition [5] | inhibition [6]
19 | CCC1CCCCN1C(=O)CSc1nnc(-c2ccco2)o1 (stereo not drawn) | 126% (inactive) | 94.4% (inactive) | 85.7% (inactive) | 3.32% (inactive) | 82.3% | 85.7% | -1.78% (inactive) | -6.45% (inactive)
20 | N#CC1=C(N)Oc2c(ccc3cccnc23)C1c1cccnc1 (stereo not drawn) | 111% (inactive) | 60% (inactive) | 15.1% (active) | -10.9% (inactive) | 26% | 15.1% | -7.53% (inactive) | 5% (inactive)
21 | CCOC(=O)C1=C(c2ccccc2)N2CCS(=O)(=O)N=C2S1 | 92% (inactive) | 96.9% (inactive) | 90.2% (inactive) | 6.51% (inactive) | 83.7% | 90.2% | -2.13% (inactive) | 0% (inactive)
22 | CCN1C(=O)C2(C(C#N)=C(N)Oc3n[nH]c(C(C)C)c32)c2ccccc21 (stereo not drawn) | 113% (inactive) | 103% (inactive) | 89.2% (inactive) | -1.03% (inactive) | 90.2% | 89.2% | -8.9% (inactive) | -0.81% (inactive)
23 | O=C(Nc1cccnc1)c1cc2c(ccc3ccccc32)o1 | 96% (inactive) | 97.3% (inactive) | 84.9% (inactive) | 0.36% (inactive) | 84.5% | 84.9% | -0.13% (inactive) | -3.45% (inactive)
24 | CCc1nnc(-n2nc(C)cc2-c2ccccc2)n1N | 107% (inactive) | 118% (inactive) | 93.5% (inactive) | 2.83% (inactive) | 90.7% | 93.5% | -2.47% (inactive) | -1.8% (inactive)
25 | O=C(Nc1cccc(OCC(=O)N2CCOCC2)c1)C1CCCCC1 | 109% (inactive) | 90% (inactive) | 112% (inactive) | -0.43% (inactive) | 112% | 112% | -4.66% (inactive) | 0% (inactive)
26 | O=C1OCCC1Sc1ncnc2sccc12 (stereo not drawn) | 78% (inactive) | 107% (inactive) | 104% (inactive) | 21.8% (inactive) | 82.3% | 104% | -4.93% (inactive) | -2.18% (inactive)
27 | COC(=O)c1c(NC(=O)CSc2nnnn2C)sc(C)c1C | 96% (inactive) | 84.9% (inactive) | 92.5% (inactive) | 4.44% (inactive) | 88.1% | 92.5% | 0.14% (inactive) | -2% (inactive)
28 | COc1ccc(Nc2nc(-c3sc(N)nc3C)cs2)cc1 | 93% (inactive) | 92.9% (inactive) | 80.2% (inactive) | -5.13% (inactive) | 85.3% | 80.2% | -8.24% (inactive) | 0.73% (inactive)
29 | COc1cccc(NC(=O)C2C3C=CC4(O3)C2C(=O)N(C(C)C)C4C(=O)NC2CCCCC2C)c1 (stereo not drawn) | 111% (inactive) | 105% (inactive) | 96.9% (inactive) | 8.79% (inactive) | 88.1% | 96.9% | 0.26% (inactive) | -4.92% (inactive)
30 | Cn1nnnc1SCC1=C(C(=O)O)N2C(=O)[C@@H](NC(=O)[C@H](O)c3ccccc3)[C@H]2SC1 | 132% (inactive) | 82.9% (inactive) | 99.2% (inactive) | 2.56% (inactive) | 96.6% | 99.2% | -1.3% (inactive) | 0.33% (inactive)
31 | CC(C)NCC(O)COc1ccc(CC(N)=O)cc1 (stereo not drawn) | 88% (inactive) | 87.5% (inactive) | 88.1% (inactive) | -0.64% (inactive) | 88.7% | 88.1% | 1.95% (inactive) | -2.67% (inactive)
32 | CCOc1ccc(-c2nc(C#N)c(NCc3ccc4c(c3)OCO4)o2)cc1 | 68% (inactive) | 58.8% (inactive) | 70.4% (inactive) | 0.795% (inactive) | 69.6% | 70.4% | 1.03% (inactive) | -0.5% (inactive)
33 | CC(=O)Nc1nc(=S)ss1 | 135% (inactive) | 103% (inactive) | 87.5% (inactive) | -8.28% (inactive) | 95.7% | 87.5% | -1.3% (inactive) | -0.33% (inactive)
34 | O=C1NC(=O)C(CC(=O)N(c2ccccc2)C2(C(=O)NC3CCCC3)CCCCC2)N1 (stereo not drawn) | 99% (inactive) | 100% (inactive) | 97.2% (inactive) | 8.26% (inactive) | 88.9% | 97.2% | -8.36% (inactive) | 4.36% (inactive)
35 | COc1cccc(N2CCN(CC(=O)c3c[nH]c4ccc(OC)cc34)CC2C)c1 (stereo not drawn) | 104% (inactive) | 83.9% (inactive) | 70.4% (inactive) | -11.7% (inactive) | 82.1% | 70.4% | -5.33% (inactive) | -1.45% (inactive)
36 | CCc1c(C)c2ccc(OCC(=O)OC)cc2oc1=O | 109% (inactive) | 92.8% (inactive) | 94.4% (inactive) | -2.49% (inactive) | 96.9% | 94.4% | -1.49% (inactive) | 21.4% (inactive)
